We go through 24 compounds from PubChem BioAssay.

Unmarked numbers belong to inactive results. Inconclusive results are not listed. Active and inactive are the calls of the source.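 Rule for the calls, unless noted: active = inhibition over a set limit, the all-compound mean plus 3 SD, in both replicate runs; inconclusive = over that limit in just one replicate run; inactive = at or under that limit in both runs.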

As a reminder, the viability is a read-out of living cells in per cent, often relative to untreated cells. A word on the inhibition: it is the relative decrease from the control value, in per cent.

Assay [1] is described as follows: S. cerevisiae growth inhibition in permissive medium (OD615), pilot counter-assay for S. cerevisiae lifespan shortening project, permissive growth control (AID 705;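 active = growth inhibition above 25% in both replicates, a cutoff set 3 SD above the mean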). The settings on record: OD615, 24 h, at 10 µM, hits give high values. A digest of the protocol: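 assay system = Saccharomyces cerevisiae strain carrying genetically modified DeaD replicative-lifespan system | medium = SC raffinose/galactose permissive medium | dosing = 10 µM single dose, 0.25% DMSO | schedule = 24 h compound exposure at 30 °C after 4 h pre-growth | measured by = OD at 615 nm | read-out basis = growth inhibition from lowered OD615 after 24 h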

Assay [2] can be described thus: S. cerevisiae growth inhibition in restrictive medium, OD615, pilot screen, restrictive growth control, yeast lifespan reduction project (AID 706;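 active = growth inhibition above a set limit, 3 SD over mean compound inhibition, in both replicates, cut at about 43% in these data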). The following applies: OD615, 48 h, at 10 µM, hits give high values. A digest of the protocol: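 Buffer or medium: CSMM-D glucose medium. Material: genetically modified Saccharomyces cerevisiae, DeaD replicative lifespan assay strain. Times: 48 h compound exposure at 30 °C. Measured by: optical density at 615 nm.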

A short description of assay [3]: doxorubicin toxicity protection in MRP-1 cells – H69AR cells, CellTiter-Glo, duplicate, MRP-1 activator project, pilot screen (AID 807;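 active = viability increase at or above a cutoff of the median across tested compounds plus 3 SD, cut at about 8.5% in these data, passing the limit was not always enough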;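 note: compound pretreatment 18-22 h then 72 h combined with doxorubicin; 0% = doxorubicin alone and 100% = vehicle without doxorubicin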). The following applies: H69AR viability with doxorubicin, CellTiter-Glo luminescence; at 10 µM; hits give high values. A general note: In ATP-based viability assays light output follows the ATP content of the culture.
A short description of assay [4]: viability of HCT116 without oncogenic beta-catenin – human colon tumor cells, pilot screen (AID 823;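 active = cell viability at or below a set limit in both duplicate runs, the limit being the all-compound median minus 4 SD, cut at about 23% in these data, passing the limit was not always enough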;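 note: 0% = wells killed by 20 µM Hyamine and 100% = untreated DMSO cell wells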). The following applies: HCT116 beta-catenin knockout viability, CellTiter-Glo, 60 h; at 10 µM; hits give low values.
A short description of assay [5]: viability of PTEN-null HCT116 cells – cell-based, HCT116 clonal line, CellTiter-Glo, pilot screen (AID 824;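 active = viability at or below 27.92% in each of two runs, the all-compound median minus 4 SD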;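 note: 0% = 20 µM Hyamine control and 100% = vehicle cell control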). The following applies: HCT116 PTEN-deleted viability, 60 h, at 10 µM, hits give low values.
Assay [6] can be described thus: RAM pathway blockade in budding yeast – dse1pr::URA3 reporter, 5-FOA selection, pilot screen (AID 869).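 Note: 0% = DMSO wells with no growth and 100% = 10 µM 1-NA-PP1 with full growth; RAM network block rescues cells from 5-FOA so hits raise OD615 growth.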 The following applies: S. cerevisiae dse1pr::URA3 5-FOA growth, OD615, 2 d; at 10 µM; hits give high values; strain carries analog-sensitive mutant Cbk1 kinase.
The nature of assay [7]: RAM signaling pathway blockade in yeast – S. cerevisiae, Pdr1DBD-CYC8 efflux-inhibited sensitized strain, primary screen (AID 1298;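 active = RAM network inhibition above 8.4% in each of two replicates, 3 SD over the compound average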;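 note: 0% = DMSO untreated cells without growth and 100% = 10 µM 1-NA-PP1 full growth; higher means more yeast growth rescued from 5-FOA killing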). The settings on record: S. cerevisiae cbk1-as DSE1-URA3 strain, 5-FOA growth OD615, 2 d; at 50 µM; hits give high values.

Consider `COc1ccccc1-c1cc(C(=O)N2CCCCC2)no1`, for which the results for the growth inhibition in assay [1] and in assay [2] were -6.35% and 11.2%, respectively. Moreover, in assay [3], the viability increase was -0.55%. The viability is 103% in assay [4] and 93.2% in assay [5]. In addition, the inhibition in assay [6] is 2.1%. For the same compound, the RAM network inhibition in assay [7] was 4.18%.
For the compound `CCOc1cc(N2CCOCC2)c(OCC)cc1NC(=O)c1cc(-c2ccco2)nc2ccccc12`, the growth inhibition in assay [1] is 1.62%; in assay [2] it was -4.63%. In addition, the viability increase in assay [3] was -5.6%. For the same compound, the results for the viability in assay [4] and in assay [5] were 65.4% and 60.8%, respectively. Also, the inhibition in assay [6] was 0.475%. In addition, in assay [7], the RAM network inhibition is 6.51%.
With `O=C(Nc1nc2c(s1)CCCC2)c1ccc(Br)o1`, the growth inhibition in assay [1] is 6.52%; in assay [2], -10.8%. In addition, the viability increase in assay [3] is -4.11%. In addition, the viability is 62.4% in assay [4] and 64.6% in assay [5]. The inhibition in assay [6] is 1.8%. Moreover, in assay [7], the RAM network inhibition was 4.86%.
In the case of `COc1cccc(C2CC(c3ccc(Cl)cc3)Nc3nc(N)nn32)c1` (stereo not drawn), the growth inhibition was 4.02% in assay [1] and 11.4% in assay [2]. Moreover, the viability increase in assay [3] was 3.49%. For the same compound, the viability is 91.4% in assay [4] and 83% in assay [5]. In addition, the inhibition in assay [6] was 1.92%. The RAM network inhibition in assay [7] was 6.11%.
For the compound `COC(=O)c1cc(OC)c(OC)cc1NC(=O)C1CCCO1` (stereo not drawn), the growth inhibition was -6.67% in assay [1] and 1.77% in assay [2]. The viability increase in assay [3] is -0.93%. Besides, the viability was 105% in assay [4] and 99.8% in assay [5]. Also, the inhibition in assay [6] is 0.545%. For the same compound, the RAM network inhibition in assay [7] is 4.85%.
Turning to `COc1ccc(CN=CC2=C(O)CNC2=O)cc1OC`, the values for the growth inhibition in assay [1] and in assay [2] were -12% and -8.51%, respectively. In addition, the viability increase in assay [3] was -0.57%. Moreover, the viability in assay [4] was 99.8%; in assay [5], 103%. For the same compound, in assay [6], the inhibition was 1.47%. Besides, in assay [7], the RAM network inhibition was 5.81%.
For the compound `CSc1cccc(NC(=O)CN(c2ccc(C)cc2C)S(C)(=O)=O)c1`, the figures for the growth inhibition in assay [1] and in assay [2] were -12.5% and -9.39%, respectively. For the same compound, the viability increase in assay [3] was -1.07%. Moreover, the viability in assay [4] was 76.8%; in assay [5], 67.8%. The inhibition in assay [6] is 1.02%. Also, the RAM network inhibition in assay [7] was 2.43%.
As for `CN(C)S(=O)(=O)N1CCC(Cc2ccccc2)CC1`, the growth inhibition in assay [1] was -9.73%; in assay [2], 3.98%. In addition, the viability increase in assay [3] is -0.78%. Also, the viability in assay [4] was 85.3%; in assay [5], 85%. Further, the inhibition in assay [6] was -0.275%. Also, the RAM network inhibition in assay [7] was 1.8%.
On to `Cc1cccc2sc(NC(=O)CCNS(=O)(=O)c3cccc4nonc34)nc12`, for which the growth inhibition was -11.1% in assay [1] and -6.5% in assay [2]. In addition, in assay [3], the viability increase was -5.31%. Besides, the results for the viability in assay [4] and in assay [5] were 86.1% and 80.7%, respectively. Moreover, the inhibition in assay [6] was 2.71%. Moreover, the RAM network inhibition in assay [7] is 7.24%.
In the case of `Cc1oc(-c2cccs2)nc1CS(=O)CC(=O)NC1CCCCCC1` (stereo not drawn), the growth inhibition in assay [1] is 11.3%; in assay [2] it was 51.7% (active). Besides, the viability increase in assay [3] was -2.99%. Moreover, the results for the viability in assay [4] and in assay [5] were 75.4% and 84.5%, respectively. Also, in assay [6], the inhibition is -0.045%. Also, the RAM network inhibition in assay [7] is -1.22%.
For the compound `CCOC(=O)C1CCCCN1Cc1cc(Cl)ccc1O` (stereo not drawn), the values for the growth inhibition in assay [1] and in assay [2] were -3.16% and -13.2%, respectively. In addition, the viability increase in assay [3] is 0.31%. Also, the viability in assay [4] was 87%; in assay [5] it was 81%. Further, the inhibition in assay [6] was 0.74%. In assay [7], the RAM network inhibition is 3.98%.
As for `O=c1cc(N2CCOCC2)[nH]c(=O)n1-c1ccc(Cl)cc1`, the growth inhibition in assay [1] is -5.36%; in assay [2], -6.01%. Also, the viability increase in assay [3] was -1.67%. Besides, the viability in assay [4] is 105%; in assay [5], 97.2%. In addition, the inhibition in assay [6] was 1.17%. Further, in assay [7], the RAM network inhibition is 1.09%.
As for `O=C(CSc1ncn[nH]1)Nc1nnc(-c2ccccc2)s1`, the growth inhibition in assay [1] is 6.24%; in assay [2] it was 11.1%. Further, in assay [3], the viability increase was 4.9%. The viability in assay [4] was 94.3%; in assay [5] it was 93.7%. Also, the inhibition in assay [6] was -0.75%. Moreover, in assay [7], the RAM network inhibition is 0.61%.
`COc1ccc(C(=O)NCC(c2cccnc2)N2CCN(c3ccc(F)cc3)CC2)cc1OC` (stereo not drawn): the growth inhibition in assay [1] was -12.2%; in assay [2], -0.995%. Also, the viability increase in assay [3] is -3.89%. For the same compound, the viability in assay [4] is 88.9%; in assay [5], 80.8%. For the same compound, the inhibition in assay [6] was 1.82%. The RAM network inhibition in assay [7] is 4.32%.
Take `CNc1oc(-c2ccccc2)nc1C#N`: the growth inhibition is 1.34% in assay [1] and 21.3% in assay [2]. The viability increase in assay [3] is 2.14%. The values for the viability in assay [4] and in assay [5] were 101% and 102%, respectively. For the same compound, in assay [6], the inhibition is -0.58%. The RAM network inhibition in assay [7] is 5.84%.
As to `CCOC(=O)N1CCN(C(=O)CSc2nnc(-c3ccc(C)c(C)c3)o2)CC1`, the growth inhibition in assay [1] is -1.67%; in assay [2] it was 1.73%. The viability increase in assay [3] was -2.44%. Besides, the viability in assay [4] is 111%; in assay [5], 97.4%. Moreover, in assay [6], the inhibition is 2.31%. The RAM network inhibition in assay [7] was 4.67%.
Consider `Cc1ccc(-n2ncc3c(NCc4ccco4)ncnc32)c(C)c1`, for which the growth inhibition in assay [1] was -3.74%; in assay [2], -9.7%. In addition, the viability increase in assay [3] is -4.75%. Also, the viability was 97.3% in assay [4] and 90.4% in assay [5]. Further, in assay [6], the inhibition was -0.12%. The RAM network inhibition in assay [7] was -0.57%.
`CSC1=N/C(=C\c2ccccc2F)C(=O)S1`: the figures for the growth inhibition in assay [1] and in assay [2] were -23.1% and -24.4%, respectively. Besides, the viability increase in assay [3] is -2.19%. Also, the viability is 102% in assay [4] and 104% in assay [5]. Besides, the inhibition in assay [6] was 0.435%. Besides, in assay [7], the RAM network inhibition is -0.79%.
With `Cc1cc(N2CCN(C(=O)c3ccco3)CC2)n2nc(C)nc2n1`, the growth inhibition in assay [1] was -6.63%; in assay [2] it was 5.6%. In addition, in assay [3], the viability increase is -3.61%. The viability in assay [4] was 95.5%; in assay [5] it was 98.2%. In assay [6], the inhibition was 0.95%. Also, the RAM network inhibition in assay [7] is -0.63%.
Regarding `CCN1C(=O)c2cccc3c(NC(=O)c4ccc(S(=O)(=O)N5CCOCC5)cc4)ccc1c23`, the growth inhibition in assay [1] is 14.5%; in assay [2], 3.86%. The viability increase in assay [3] is -6.36%. Further, the viability in assay [4] was 65.6%; in assay [5], 65.8%. Besides, in assay [6], the inhibition is 1.11%. Besides, the RAM network inhibition in assay [7] is 2.6%.
On to `C=CCn1c(SCC(=O)Nc2cc(C)nn2-c2ccccc2)nnc1C1CCCCC1`, for which the growth inhibition in assay [1] was -7.09%; in assay [2], -6.5%. The viability increase in assay [3] is -1.14%. In addition, the viability in assay [4] is 90.8%; in assay [5], 94.3%. Also, the inhibition in assay [6] is 0.165%. Also, in assay [7], the RAM network inhibition is 3.38%.
For the compound `Cc1cc2n(c1)CCn1c(C)ccc1-2`, the values for the growth inhibition in assay [1] and in assay [2] were 18.4% and 14.5%, respectively. In addition, in assay [3], the viability increase is -2.98%. The values for the viability in assay [4] and in assay [5] were 97.8% and 96.9%, respectively. In addition, in assay [6], the inhibition is 1.99%. Besides, in assay [7], the RAM network inhibition is 2.57%.
For the compound `COCCCNC(=O)c1c(F)c(F)c(F)c(F)c1F`, the growth inhibition in assay [1] is -11.2%; in assay [2] it was -2.95%. Besides, in assay [3], the viability increase was -1.94%. The viability in assay [4] is 95.7%; in assay [5], 92.9%. Besides, the inhibition in assay [6] was 0.09%. In addition, the RAM network inhibition in assay [7] is -0.98%.
Take `CCN1CCN(C(=O)Nc2ccc(Cc3ccc(NC(=O)N4CCN(CC)CC4)cc3)cc2)CC1`: the growth inhibition in assay [1] is -9.89%; in assay [2], -9.14%. Moreover, the viability increase in assay [3] is -2.42%. Moreover, the viability was 78.3% in assay [4] and 86.7% in assay [5]. Further, in assay [6], the inhibition was 1.72%. Further, in assay [7], the RAM network inhibition is 2.65%.
